Measurements of several laboratories.
Each line is one published result; the experiments were not run side by side.
Effect on: cell growth or viability

SMILES	cell line	method	time	IC50 [µM]
Cc1nc(Nc2ncc(C(=O)Nc3c(C)cccc3Cl)s2)cc(N2CC[C@H](O)C2)n1	Raji	ATP luminescence	72 h	> 10
CCCC(=O)Nc1nc2cc(-c3ccc4ncn(Cc5ccccc5)c(=O)c4c3)ccc2s1	PC-9	MTT	72 h	> 20
O=C(NO)c1ccc(Cn2cnc3c(Nc4ccc(Br)cc4F)ncnc32)cc1	Raji	MTT	72 h	0.23
O=C(Nc1ccc(Br)cc1)Nc1nc2cc(-c3ccc4ncn(Cc5ccccc5)c(=O)c4c3)ccc2s1	PC-9	MTT	72 h	> 20
O=C1C(=Nc2ccccc2I)c2ccccc2N1Cc1cccc(Cl)c1	HCT-116	MTT	48 h	4.86
COc1ccc(NC(=O)Nc2nc3cc(-c4ccc5ncn(CCN(C)C)c(=O)c5c4)ccc3s2)cc1	PC-9	MTT	72 h	> 20
O=C1CCC(N2C(=O)c3cccc4c(Cc5cnn(C6CCN(C(=O)CO)CC6)c5)ccc2c34)C(=O)N1 (stereo not shown)	NCI-H929	–	–	0.00016
Nc1ccccc1NC(=O)c1ccc(Cn2cnc3c(Nc4ccc(Cl)cc4)ncnc32)cc1	Raji	MTT	72 h	0.11
O=C1CCC(N2C(=O)c3cccc4c(Cn5cc(C6CCNCC6)nn5)ccc2c34)C(=O)N1 (stereo not shown)	NCI-H929	–	–	0.00621
O=C(NO)c1ccc(Cn2cnc3c(Nc4ccc(F)c(Cl)c4)ncnc32)cc1	Raji	MTT	72 h	0.87
O=C1CC[C@H](N2C(=O)c3cccc4c(Cc5ccc(CN6CCOCC6)cc5)ccc2c34)C(=O)N1	NCI-H929	–	–	6e-05
Cc1cc(C)cc(NC(=O)Nc2nc3cc(-c4ccc5ncn(Cc6ccccc6)c(=O)c5c4)ccc3s2)c1	PC-9	MTT	72 h	> 20
O=C1CCC(N2C(=O)c3cccc4c(Cc5ccc(CN6CCNCC6)nc5)ccc2c34)C(=O)N1 (stereo not shown)	NCI-H929	–	–	0.0135
Cc1ccc(NC(=O)Nc2nc3cc(-c4ccc5ncn(Cc6ccccc6)c(=O)c5c4)ccc3s2)cc1	PC-9	MTT	72 h	> 20
CCCc1cc2cc(-n3nc(C)c4c3CC(C)(C)CC4=O)cc(N3CCC(O)CC3)c2c(=O)[nH]1	SK-OV-3	MTS	–	2.98
O=C(Nc1ccc(C(F)(F)F)cc1)Nc1nc2cc(-c3ccc4ncn(CCN5CCOCC5)c(=O)c4c3)ccc2s1	PC-9	MTT	72 h	> 20
Cc1sc2c(c1C)C(c1ccc(Cl)cc1)=N[C@@H](CC(=O)NCCCCNC(=O)COc1cccc3c1C(=O)N(C1CCC(=O)NC1=O)C3=O)c1nnc(C)n1-2 (stereo partly shown)	AGS	CCK-8	72 h	5.12
O=C(Nc1cccc(F)c1)Nc1nc2cc(-c3ccc4ncn(Cc5ccccc5)c(=O)c4c3)ccc2s1	PC-9	MTT	72 h	> 20
O=C1CCC(N2C(=O)c3cccc4c(Cc5cnn(C6CCN(C(=O)CS)CC6)c5)ccc2c34)C(=O)N1 (stereo not shown)	NCI-H929	–	–	0.00123
O=C1C(=Nc2ccc(Cl)cc2Br)c2ccccc2N1Cc1ccc(Br)cc1	HCT-116	MTT	48 h	0.6
COc1cccc2c1C(=O)c1c(O)c3c(c(O)c1C2=O)C[C@@](O)(C(=O)CO)C[C@@H]3O[C@H]1C[C@H](N)[C@H](O)[C@H](C)O1	DOHH-2	–	96 h	10
COc1ccc(Nc2ncnc3c2ncn3Cc2ccc(C(=O)Nc3ccccc3N)cc2)cc1	Raji	MTT	72 h	11
